# Screens deposited in PubChem BioAssay by Johns Hopkins Ion Channel Center.
# TRPC4 inh – inhibitors of mouse TRPC4 channel | Q9QUQ5 | HEK293 TRPC4beta/mu-opioid, DAMGO-evoked Fluo4 calcium flux; stronger effect = lower value | B-score at 10 µM | 300,000 compounds, 0.39% hits | AID 2247;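 active = B-score over 3 SD under the library average, no early fluorescence shift, positive overall ratio signal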
#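 Test system – stable TRPC4beta/mu-opioid receptor HEK293 cells · Probe or stimulus – DAMGO, a submaximal dose followed by a maximal one · Dosing – one concentration per compound · Signal – Fluo4 calcium fluorescence by kinetic imaging, 5 s 1 Hz baseline · Evaluation – per-well B score of integrated baseline-normalized Fluo4 ratio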
# TRPC4 PAM – allosteric potentiators of mouse TRPC4 channel; Q9QUQ5; HEK293 TRPC4beta/mu-opioid, DAMGO EC20, Fluo-4 Ca2+ flux; stronger effect = higher value; B-score at 10 µM; 310,000 compounds, 0.42% hits;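 active = B-score of calcium response area above 5 SD of library B-scores, with initial fluorescence ratio within 5 SD of library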
# TRPC4 agonist – TRPC4 (mouse) channel activation | Q9QUQ5 | HEK293 TRPC4beta/mu-opioid, Fluo4 calcium fluorescence; stronger effect = higher value | B-score at 10 µM | 310,000 compounds, 0.49% hits | AID 2237;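 active = B-score above 5 SD of library B-scores, and initial fluorescence ratio not above library mean plus 5 SD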;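 also: positive B-score marks a calcium rise read as TRPC4 activation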
#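 system = HEK293 cells stably co-expressing mouse TRPC4beta and mu-opioid receptor | schedule = Fluo4 dye loading 45 min at room temperature, 110 s recording | measure = B-scored integrated calcium fluorescence ratio | signal = Fluo4 calcium-sensitive dye fluorescence, kinetic, 1 Hz baseline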
# Kir21 inh – blocks the mouse Kir2.1 inward-rectifier potassium channel; P35561; HEK293-Kir2.1, FluxOR thallium flux fluorescence; stronger effect = lower value; B-score at 10 µM; 310,000 compounds, 0.85% hits;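 active = fluorescence ratio B-score at or below minus 3 SD of library scores, with starting-brightness B-score within 2 SD, cut at about -4.2 in these data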;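 also: channel flux triggered by added potassium and thallium sulfate stimulus; B-score of peak minus minimum fluorescence over baseline after thallium stimulus; more negative B-score means stronger Kir2.1 block with less thallium influx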
# TRPC6 act – activates the mouse TRPC6 cation channel | Q61143 | HEK293-TRPC6 membrane potential dye fluorescence; stronger effect = higher value | B-score at 10 µM | 310,000 compounds, 0.13% hits | AID 2550;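 active = B-score of the integrated fluorescence ratio above library mean plus 3 SD, and starting fluorescence ratio within library mean plus 5 SD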;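 also: higher score means more depolarization so channel activation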
# Target sequence (Q61143 whole entry, looked up): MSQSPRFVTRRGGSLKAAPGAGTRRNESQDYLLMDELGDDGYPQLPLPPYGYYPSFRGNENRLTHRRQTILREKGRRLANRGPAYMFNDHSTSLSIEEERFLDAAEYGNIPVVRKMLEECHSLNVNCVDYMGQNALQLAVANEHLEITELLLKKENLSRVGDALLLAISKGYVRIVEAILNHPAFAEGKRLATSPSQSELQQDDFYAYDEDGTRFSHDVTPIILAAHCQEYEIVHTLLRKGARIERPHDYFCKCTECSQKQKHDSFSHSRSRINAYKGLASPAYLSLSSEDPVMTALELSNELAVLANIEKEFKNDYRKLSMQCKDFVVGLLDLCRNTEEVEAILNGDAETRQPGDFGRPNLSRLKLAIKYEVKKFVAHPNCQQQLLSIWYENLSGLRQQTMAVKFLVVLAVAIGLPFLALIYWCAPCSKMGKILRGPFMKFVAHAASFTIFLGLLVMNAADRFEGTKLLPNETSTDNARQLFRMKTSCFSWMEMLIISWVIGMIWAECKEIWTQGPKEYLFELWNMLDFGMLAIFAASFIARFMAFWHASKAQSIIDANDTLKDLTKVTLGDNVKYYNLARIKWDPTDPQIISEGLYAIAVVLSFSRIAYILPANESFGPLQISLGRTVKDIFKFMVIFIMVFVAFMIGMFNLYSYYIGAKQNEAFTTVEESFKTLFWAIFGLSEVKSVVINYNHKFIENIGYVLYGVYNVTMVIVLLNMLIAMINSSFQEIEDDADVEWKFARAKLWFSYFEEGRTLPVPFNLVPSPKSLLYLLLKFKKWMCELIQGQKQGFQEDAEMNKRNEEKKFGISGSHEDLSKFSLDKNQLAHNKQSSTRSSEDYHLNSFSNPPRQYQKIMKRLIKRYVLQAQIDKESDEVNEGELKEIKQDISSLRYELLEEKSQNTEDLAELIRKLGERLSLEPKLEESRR
# TRPC6 inh – mouse TRPC6 channel inhibition | Q61143 | HEK293-TRPC6, membrane potential dye, ACh-evoked depolarization; stronger effect = lower value | B-score at 10 µM | 310,000 compounds, 1.1% hits | AID 2553;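 active = B-score under library mean minus 3 SD, initial fluorescence not abnormally high, positive integrated signal ratio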;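 also: B-score derived from integrated fluorescence ratio over the kinetic read; more negative B-score means stronger inhibition of depolarization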
# TRPC4 spec 2 – second selectivity test of TRPC6 inhibitors: effect on mouse TRPC4; shares compounds with TRPC6 inh; HEK293 TRPC4/MOR, membrane potential dye fluorescence; channel activated by saturating DAMGO dose; inhibition, % at 10 µM; 920 compounds, 42% hits; AID 2776;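 active = compounds whose fluorescence signal differed from control wells by over 3 SD, either direction, in both duplicate plates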
# TRPC4 spec – tests whether TRPC6 inhibitors also affect mouse TRPC4 | HEK293 TRPC4/mu-opioid, membrane potential fluorescence | shares compounds with TRPC6 inh | 920 compounds, 61% hits | activity change, negative = inhibition, % at 10 µM;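 active = rise or fall in signal beyond 3 SD of buffer-only wells in both replicate plates, either sign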;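 also: integrated kinetic ratio of fluorescence range over baseline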
# HEK293 MPD ctr 2-1 – parental HEK293 nonspecific activity of TRPC6 inhibitors, second screen; shares compounds with TRPC6 inh; parental HEK293 membrane potential dye fluorescence; maximal acetylcholine challenge after compound addition; signal change vs control, % at 10 µM; 920 compounds, 31% hits;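 active = membrane potential signal moving either way by over 3 SD of the maximum-effect control, in both duplicate plates, meaning non-specific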
# HEK293 MPD ctr-1 – parental HEK293 nonspecific activity of TRPC6 inhibitors; shares compounds with TRPC6 inh; parental HEK293 membrane potential dye fluorescence; membrane potential signal change, % at 10 µM; 920 compounds, 60% hits; AID 2780;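 active = membrane potential signal shifting up or down by more than 3 SD of buffer-only wells, on both duplicate plates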
# HEK293 MPD ctr-2 – parental HEK293 nonspecific activity of TRPC6 modulators. shares compounds with TRPC6 inh. membrane potential dye fluorescence. membrane potential signal change, % at 10 µM. 2,400 compounds, 51% hits. AID 488924;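 active = membrane potential signal moves up or down beyond 5 SD from buffer-only wells, on both duplicate plates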
# HEK293 MPD ctr 2-2 – second check of TRPC6 modulator effects in parental HEK293 cells; membrane potential dye fluorescence; after compound, maximal acetylcholine stimulation; 2,400 compounds, 14% hits; inhibition, % at 10 µM; shares compounds with TRPC6 inh;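 active = membrane potential signal drops by more than 5 SD from the mean control signal, in both duplicate plates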
# TRPC4/MOR mod – mouse TRPC4 off-target activity of TRPC6 modulators; HEK293 TRPC4/mu-opioid, membrane potential fluorescence; shares compounds with TRPC6 inh; 2,400 compounds, 69% hits; percent change from control (negative = decrease, positive = increase), % at 10 µM; AID 488927;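 active = membrane potential signal moved up or down beyond 5 SD of buffer control wells, in both duplicate plates, actives on both sides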
# TRPC4 ctr inh 2 – second check of whether TRPC6 modulators also affect mouse TRPC4. shares compounds with TRPC6 inh. AID 488928. HEK293 TRPC4/mu-opioid, membrane potential dye fluorescence; stimulated with maximal-effect DAMGO. 2,400 compounds, 55% hits. inhibition, % at 10 µM;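 active = drop in membrane potential signal beyond 5 SD of the control wells in both duplicate plates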;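 also: TRPC4 counter screen for TRPC6 hits run under conditions tuned for TRPC6 not TRPC4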
# TRPC6 inh conf – mouse TRPC6 inhibitor confirmation; shares compounds with TRPC6 inh; HEK293-TRPC6, membrane potential dye, ACh-evoked depolarization; inhibition, % at 10 µM; 3,300 compounds, 43% hits; AID 488960;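 active = fluorescence ratio falls more than 5 SD below the full-stimulation control mean, in both duplicate runs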;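 also: integrated fluorescence ratio of peak minus minimum over baseline after agonist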
# TRPC6 act confirm – mouse TRPC6 activator confirmation. shares compounds with TRPC6 inh. HEK293-TRPC6 membrane potential dye fluorescence, FDSS. activation, % at 10 µM. 2,800 compounds, 11% hits. AID 488961;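 active = ratio signal rise beyond 5 SD above unstimulated control wells' mean, seen in both duplicate runs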
# Numbers stand for hits; - = inactive; . = no result given. Shown are actives, neighbours in structure and some others; about 2.9% of the full set was active somewhere.
SMILES,TRPC4 inh,TRPC4 PAM,TRPC4 agonist,Kir21 inh,TRPC6 act,TRPC6 inh,HEK293 MPD ctr-2,HEK293 MPD ctr 2-2,TRPC4/MOR mod,TRPC4 ctr inh 2,TRPC6 inh conf,TRPC6 act confirm,others
COc1ccc(OCC(O)CNS(=O)(=O)c2cccs2)cc1 (stereo not drawn),-,-,-,-,-,-,.,.,.,.,.,.,
O=C(CC1CCCCC1)Nc1ncn[nH]1,-,-,-,-,-,-,.,.,.,.,.,.,
CCN(CC)c1ccc(CN2CCC(C(=O)NCc3ccc(C)cc3)CC2)cc1,-,-,-,-,-,-5.1,-,-,-,77%,58%,-,
Cc1cccc(-c2n[nH]c(=S)n2Cc2ccccc2)c1,-,-,-,-,-,-,.,.,.,.,.,.,
CCCCn1c(-c2ccc([N+](=O)[O-])cc2)n[nH]c1=S,-,-,-,-,-,-15,.,.,.,.,85%,-,TRPC4 spec 2=-;TRPC4 spec=-;HEK293 MPD ctr 2-1=-18%;HEK293 MPD ctr-1=-
CC1CCN(C2=C(NS(=O)(=O)c3ccc(Cl)cc3)C(=O)c3ccccc3C2=O)CC1,-,-,-,-,-,-6.49,-,-,-10.5%,51.5%,-,-,
C#CCn1cc(Cl)cc(C(=O)Nc2ccccc2)c1=O,-,-,-,-,-,-7.1,.,.,.,.,-,-,TRPC4 spec 2=-;TRPC4 spec=-;HEK293 MPD ctr 2-1=-;HEK293 MPD ctr-1=-
COc1ccc(OC)c2c(C)cc(N3CCCCCC3)nc12,-5,-,-,-,-,-6.6,.,.,.,.,-,-,TRPC4 spec 2=74%;TRPC4 spec=-22%;HEK293 MPD ctr 2-1=-;HEK293 MPD ctr-1=-419%
Cc1ccc(-c2ccc(=O)n(CC(=O)NCC3COCCO3)n2)cc1 (stereo not drawn),-,-,-,-,-,-,.,.,.,.,.,.,
CN(C)C(C)(C)C#CC(O)(c1ccccc1)c1ccccc1,-,-,-,-,-,-8.36,.,.,.,.,67.3%,-,TRPC4 spec 2=-;TRPC4 spec=-0.1%;HEK293 MPD ctr 2-1=11.0%;HEK293 MPD ctr-1=4.5%
CC(C)n1c(SCC(N)=O)nc2c1c(=O)n(C)c(=O)n2C,-,-,-,-,-,-,.,.,.,.,.,.,
Clc1ccccc1CN1CCN(CCCc2ccccc2)CC1,-,-,-,-,-,-,.,.,.,.,.,.,
CCOC(=O)N1CCN(C(=O)Cn2nc(-c3ccc(Cl)cc3)ccc2=O)CC1,-,-,-,-,-,-6.8,.,.,.,.,57%,.,TRPC4 spec 2=-;TRPC4 spec=0.5%;HEK293 MPD ctr 2-1=-;HEK293 MPD ctr-1=2.3%
C1=CCN(Cc2ccccc2)C1,-,-,-,-,-,-,.,.,.,.,.,.,
Cc1cccn2cc(-c3c[nH]c4ccccc34)nc12,-6,-,-,-,-,-6.7,-113%,-,-28%,70%,68%,-,
COc1ccc(C(=O)/C(C#N)=N/Nc2ccc([N+](=O)[O-])cc2)cc1,-,-,-,-,-,-5.7,-,-,-,-,-,-,
CCOc1nc(S(=O)(=O)c2ccc(C)cc2)c(Cl)s1,-,-,-,-,-,-,.,.,.,.,.,.,
CCCCOc1ccccc1NC(=O)CSc1nnnn1C(C)(C)C,-,-,-,-,12,-,187%,-,38%,-,.,114%,
Cc1ccccc1C(=O)NCCSc1ccccc1,-,-,-,-,-,-7.5,.,.,.,.,-,-,TRPC4 spec 2=-;TRPC4 spec=3.9%;HEK293 MPD ctr 2-1=-;HEK293 MPD ctr-1=2.1%
CN1C(=O)/C(=C/c2ccc(C(=O)Nc3ccc(O)cc3C(=O)O)cc2)SC1=S,-,-,-,-,-,-,.,.,.,.,.,.,
CSC1=N/C(=C\c2ccc(Cl)cc2)C(=O)N1N(C)C,-,-,-,-,-,-,.,.,.,.,.,.,
CN(C)CCN(C(=O)c1cccs1)c1nc2cc3c(cc2s1)OCCO3,-,-,-,-,-,-8,.,.,.,.,96%,-,TRPC4 spec 2=44%;TRPC4 spec=-18%;HEK293 MPD ctr 2-1=-;HEK293 MPD ctr-1=-230%
CC(OC(=O)Cc1n[nH]c(=O)c2ccccc12)C(=O)Nc1ccccc1[N+](=O)[O-] (stereo not drawn),-,-,-,-,-,-,.,.,.,.,.,.,
Cn1c(SCC(=O)Nc2cccc(F)c2)nc2c(c1=O)SCC2,-,-,-,-,-,-,.,.,.,.,.,.,
COc1ccc(NC(=O)CSc2nccn2Cc2ccco2)cc1,-,-,-,-,-,-,.,.,.,.,.,.,
SMILES,TRPC4 inh,TRPC4 PAM,TRPC4 agonist,Kir21 inh,TRPC6 act,TRPC6 inh,HEK293 MPD ctr-2,HEK293 MPD ctr 2-2,TRPC4/MOR mod,TRPC4 ctr inh 2,TRPC6 inh conf,TRPC6 act confirm,others
ClCc1nc2ccccc2n1Cc1ccccc1,-,-,-,-,-,-,.,.,.,.,.,.,
O=S(=O)(Nc1ncccn1)c1ccc(NS(=O)(=O)c2cc(Cl)ccc2Cl)cc1,-,-,-,-,-,-,.,.,.,.,.,.,
COCCN(CCOC)c1nc(S(=O)(=O)c2ccc(C)cc2)c(Cl)s1,-,-,-,-,-,-5.4,106%,-,24%,-,-,.,
Cc1cc(=O)oc2cc(OCC(=O)N3CCN(C(=O)c4ccco4)CC3)ccc12,-,-,-,-,-,-5.51,-,-,-,-,-,-,
Cc1ccc(OCc2cc(C(=O)N3CCC(c4ccccc4Cl)C3)no2)cc1C (stereo not drawn),-,-,-,-,-,-,.,.,.,.,.,.,
O=C(c1ccc(S(=O)(=O)Nc2cccc(C(F)(F)F)c2)cc1)N1CCC1,-,-,-,-,-,-,.,.,.,.,.,.,
Cc1nc2cc(NCc3ccc(Cl)cc3)ccc2n1C,-,-,-,-,-,-7.1,.,.,.,.,60%,-,TRPC4 spec 2=51%;TRPC4 spec=-15%;HEK293 MPD ctr 2-1=-;HEK293 MPD ctr-1=-300%
